# Screens (PubChem BioAssay)
# MEKK2 mut-MEK5 = signal of MEK5 binding to mutant human MEKK2 PB1 domain; bead flow cytometry, Alexa488-MEK5 binding to MEKK2 mutant; percent response, % at 10 µM; hit rate 0.35% among 290,000; AID 1530; in the data active = percent response above about 24%, passing the limit was not always enough
# FID counter = displaces DNA intercalator in HCV helicase counter-screen | DNA fluorescent intercalator displacement, fluorescence | inhibition, % at 7.9 µM | hit rate 0.17% among 290,000 | AID 1845; in the data active = inhibition above about 37%;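 also: 0% = vehicle and 100% = reference compound; higher means more ethidium bromide displaced from hairpin DNA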
# MEKK3 PB1 HTS = raises or lowers MEK5 binding to the human MEKK3 PB1 domain; Q99759; bead-based flow cytometry, Alexa488-MEK5 binding to MEKK3; actives lie on both sides; 0 = blocked by unlabeled MEK5, 100 = vehicle; binding response (% of control), % at 10 µM; hit rate 1.4% among 290,000; AID 1529;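 active = binding response more than 3 SD above or below the average of its plate-row segment, actives on both sides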;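 also: Alexa488 bead fluorescence after subtracting the streptavidin-only scavenger bead signal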
# Target sequence (Q99759 whole entry, looked up, the tested form may be a part): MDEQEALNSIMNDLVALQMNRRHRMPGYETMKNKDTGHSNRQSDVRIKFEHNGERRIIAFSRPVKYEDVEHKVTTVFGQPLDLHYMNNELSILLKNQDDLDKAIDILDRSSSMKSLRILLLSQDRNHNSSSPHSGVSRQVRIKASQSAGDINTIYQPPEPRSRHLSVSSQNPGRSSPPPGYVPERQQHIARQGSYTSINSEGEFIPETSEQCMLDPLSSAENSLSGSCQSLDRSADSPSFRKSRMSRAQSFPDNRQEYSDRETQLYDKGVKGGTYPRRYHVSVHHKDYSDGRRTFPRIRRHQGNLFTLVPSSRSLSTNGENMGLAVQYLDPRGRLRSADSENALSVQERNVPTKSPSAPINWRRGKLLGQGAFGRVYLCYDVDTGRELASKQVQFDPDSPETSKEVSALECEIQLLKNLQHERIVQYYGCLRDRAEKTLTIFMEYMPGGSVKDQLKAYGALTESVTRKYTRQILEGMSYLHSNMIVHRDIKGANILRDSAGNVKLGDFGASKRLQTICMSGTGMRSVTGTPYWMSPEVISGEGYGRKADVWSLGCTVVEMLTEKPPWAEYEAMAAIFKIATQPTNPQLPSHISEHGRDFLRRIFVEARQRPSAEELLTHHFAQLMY
# T cruzi repl = T. cruzi replication inhibition. T. cruzi beta-gal in NIH3T3, luminescence, 90 h. inhibition, % (no concentration beside the values). hit rate 1.4% among 300,000;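 active = mean inhibition across valid replicates above about 55%, limit read from the data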;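 also: signal also drops with host cell toxicity which is not excluded here; 0% = plate median of DMSO wells and 100% = zero luminescence signal; higher percent means less beta-gal luminescence so fewer parasites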
#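 System: NIH/3T3 fibroblasts plus reporter T. cruzi. Medium: DMEM plus 2% FBS. Probe or stimulus: 5000 reporter trypomastigotes per well. Compound: single 50 nL compound addition per well in DMSO. Incubation: co-culture of at least 90 h after 3 h attachment. Detection: GalScreen β-gal luminescence, detergent lysis, 60 min. Evaluation: parasite load inhibition, %.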
# MEKK2 WT-MEK5 = raises or lowers MEK5 binding to wildtype human MEKK2 PB1 domain | Q9Y2U5 | bead flow cytometry, Alexa488-MEK5 binding to MEKK2 WT; actives lie on both sides | binding response (% of control), % at 10 µM | hit rate 1.1% among 290,000 | AID 1531; in the data active = binding response below about 67% or above about 130%
# HCV NS3 hel inh = inhibitors of Hepatitis C virus NS3 helicase. NS3 helicase DNA unwinding, Cy5 molecular beacon fluorescence. AID 1800. hit rate 0.56% among 290,000. inhibition, % at 10.9 µM;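 active = inhibition above the mean of all tested compounds plus 3 SD, set per campaign, cut at about 35% in these data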;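 also: 0% = DMSO wells and 100% = thioflavine S control wells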
#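 System: NS3 helicase fragment of HCV / Schedule: 1 h at 25 °C / Control set: DMSO alone as 0% and 110 µM thioflavine S as 100% / Reagent: Cy5/quencher beacon DNA duplex and ATP to start / Technique: Cy5 fluorescence / Replication: singlicate / Evaluation: % inhibition of end-to-start signal ratio versus controls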
# * marks the source's active call; other numbers are inactive results; . = no result given; [ ] = another dose, or the depositor's remark. Shown are actives, neighbours in structure and some others; about 4.1% of the full set was active somewhere.
SMILES,MEKK2 mut-MEK5,FID counter,MEKK3 PB1 HTS,T cruzi repl,MEKK2 WT-MEK5,HCV NS3 hel inh
Cc1ccc(S(=O)(=O)N2CCCCC2)cc1NC(=O)Nc1ccc(Cl)cc1Cl,11,-2,99,55*,124,7
O=c1[nH]c(=S)[nH]cc1Oc1ccc(Cl)cc1Cl,8,-12,109,-15,103,10
O=C(Nc1ccccc1Cl)c1ccc(S(=O)(=O)NCC2CCCO2)cc1 (stereo unspecified),6,-21,99,-13,104,-8
Cc1cc(C)nc(SCc2cc(=O)c(OC(=O)c3ccco3)co2)n1,-1,-7,113,4,101,16
Nc1nc(-c2ccccn2)nc(N)c1Cc1ccccc1F,0,-9,99,82*,98,5
C/C(=N\NC(=O)c1cc(-c2cccc([N+](=O)[O-])c2)n[nH]1)c1ccccc1O,7,0,98,61*,105,3
CC(=O)Nc1ccccc1C(=O)N1CCN(Cc2ccc3c(c2)OCO3)CC1,6,-6,108,-2,106,2
COc1cccc(C(=O)NC(=S)Nc2ccc3oc(=O)ccc3c2)c1,2,5,96,-14,99,-9
COc1ccc(S(=O)(=O)N(CC(=O)NCc2ccncc2)c2ccc(C)cc2)cc1OC,1,-17,101,-6,100,9
Cc1ccccc1C1c2[nH]c3ccccc3c2CCN1Cc1cccn1-c1ncccn1 (stereo unspecified),-3,-9,101,55*,96,-2
COc1ccc2nc(-c3ccco3)c(-c3ccco3)nc2c1,-8,-17,87,-10,86,29
COc1cnc(-c2ccccn2)nc1Sc1ccccc1Cl,-11,-17,91,60*,85,-8
CCCCN(CCO)c1ncnc2sc(-c3ccccc3)cc12,8,-31,106,39,108,2
Cc1cccc(NS(=O)(=O)c2ccc(C)c(C(=O)NCc3ccncc3)c2)c1,.,.,.,3,.,.
COc1ccc(CCNC(=O)CSc2nnc3ccc(-c4cccnc4)nn23)cc1OC,-3,-14,107,-6,101,16
COc1ccc(/C=N\NC(=O)c2ccc(F)cc2)cc1COc1ccccc1C(N)=O,6,-33,101,-14,104,-3
c1ccc(-c2cn(-c3ccccc3)c3[n+]2CCS3)cc1,-1,7,105,68*,97,0
Cc1oncc1C(=O)N1CCCC(CO)(Cc2ccc(F)cc2F)C1 (stereo unspecified),-2,-10,99,-4,101,3
c1ccc(Cn2c3ccccc3c3nnc(SCCN4CCCCC4)nc32)cc1,10,5,105,69*,126,-17
CC1CCN(CCCNC(=O)c2cc3c(Cl)nc4ccccc4c3s2)CC1,26,20,105,56*,154*,-23
C/C=C(\C)C(=O)NCCN1C2=NC[C@@H](C)N2C[C@H]1Cc1ccc(O)cc1,9,2,102,-9,111,11
COc1ccc2c(C(=O)CN3CCSCC3)c[nH]c2c1,-4,-2,90,-13,94,6
CCO[C@H]1OC(C(=O)NCc2nc3ccccc3[nH]2)=C[C@@H](c2ccccc2)[C@@H]1CCCO,2,-21,73,-6,72,-3
Cc1cc(Cn2nc(-c3ccccc3)cc2C(=O)NCC2CC2)on1,.,.,.,-19,.,.
COc1ccc(CN2CCN(S(=O)(=O)c3ccc(F)cc3)CC2)cc1OC,-18,0,13*[inhibitor],-12,22*[inhibitor],-1
SMILES,MEKK2 mut-MEK5,FID counter,MEKK3 PB1 HTS,T cruzi repl,MEKK2 WT-MEK5,HCV NS3 hel inh
Cc1c(Br)c([N+](=O)[O-])nn1CC(=O)Nc1ccc(Cc2ccncc2)cc1,1,10,108,52,107,-6
O=C(Nc1cccc(-c2nc3ncccc3o2)c1)c1ccccc1,-1,-10,91,60*,102,-3
CN(C)S(=O)(=O)Oc1ccsc1C(=O)Nc1cccc(Cl)c1Cl,2,-3,110,62*,105,-5
Nc1c(C(=O)c2ccccc2)sc2nsc(SCCN3CCCC3)c12,-1,5,98,55*,105,-16
COC(=O)c1ccc2c(=O)n(CCCCCC(=O)NCCNC(C)=O)c(=O)[nH]c2c1,1,-11,96,-9,96,4
COc1ccc(NC(=S)NCCCN2CCCC2)cc1,-1,1,98,-11,97,-1
O=C(Cn1cnc([N+](=O)[O-])n1)NCc1ccccc1,.,2,.,79*,.,0
Cc1ccc(C)c(N2CCN(C(=O)CCC(=O)N3CCOc4ccc(Cl)cc43)CC2)c1,-3,-39,101,55*,98,-24
O=C(CCN1CCN(C/C=C/c2ccccc2)CC1)Nc1ccc(Cl)cc1,10,18,111,50,120,-41
CCn1c2ccccc2c2cc(CN3CCN(Cc4cc(OC)ccc4O)CC3)ccc21,2,31,101,72*,116,-75
COC(=O)c1c(NC(=O)c2ccco2)sc2c1CCC2,5,-4,103,5,98,-1
CN(C)CCN(C(=O)CCc1ccccc1)c1nc2c(F)cc(F)cc2s1,3,-3,104,52,130,-4
CCOc1ccccc1C(=O)Nc1ccc(-n2nncc2C(C)(C)C)cc1,-1,-10,109,34,103,3
CC(NC(=O)c1ccncc1)c1ccc(Cl)cc1Cl (stereo unspecified),5,-6,106,14,104,-8
COc1ccc(CCNC(=O)c2cc3c(=O)n4ccccc4nc3n(CCCN3CCOCC3)c2=N)cc1OC,2,46*,101,9,105,-3
COc1ccc2nc(-n3c(O)c(C4=c5ccccc5=NC4=O)[nH]c3=S)sc2c1,8,-6,93,-4,96,24
CCOC(=O)c1cnc(-n2nc(C)cc2C)nc1NCCc1ccccc1,-4,-21,102,55*,96,-5
O=C1/C(=C/c2ccc(N3CCOCC3)o2)SC(=Nc2ccccc2)N1CCc1c[nH]c2ccccc12,14,-8,95,71*,81,11
NNC(=O)CCc1nc2ccccc2[nH]1,-4,-8,97,-3,91,3
CCOC(=O)c1c(S(=O)(=O)N(C)Cc2ccco2)c(C)n(C)c1C,-53,-24,30*[inhibitor],0,43*[inhibitor],18
